In the RNAGym collection of RNA variant scans (doi:10.1101/gad.245936.114):
Variants at the floor of the assay were thinned out.

B1: tRNA (parent)
chain: CUCUCGGUAGCCAAGUUGGUUUAAGGCGCAAGACUUUAAUUUAUCACUACGAAAUCUUGAGAUCGGGCGUUCGACUCGCCCCCGGGAGAUUUUUUCCUCGAGCAA

Variants of: B1
Test: nonsense suppression (GFP-seq) (ratio to wild type); higher = more function; SUP4oc tRNA, yeast GFP reporter sort-seq
Method in brief: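 Yeast were grown in raffinose/galactose medium with 80 mg/L adenine, each strain bearing a genome-integrated ochre-suppressor tRNA variant from a ~3% random-mutation library, a galactose-driven GFP ochre reporter, and RFP. After sorting into GFP/RFP bins, every bin was sequenced on an Illumina platform at phred ≥30. The GFPSEQ value, a measure of nonsense suppression, is the weighted bin median GFP/RFP relative to the unmutated parent tRNA, using each variant's estimated cell share per bin as the weight. Only variants with ≥100 reads and ≥30 cells were included.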
Variant G65U G85A has a nonsense suppression of at most 0.026.
C3A G28U G65C showed a nonsense suppression of at most 0.026.
G66A G78A showed a nonsense suppression of 0.0402.
Variant C27G C80U C83A has a nonsense suppression of at most 0.026.
Variant U16A A31G G86U has a nonsense suppression of at most 0.026.
A13G C64G gave a nonsense suppression of at most 0.026.
A24U C82U showed a nonsense suppression of 0.0571.
For C1U C3A C29A, the nonsense suppression was at most 0.026.
A9U G85C gave a nonsense suppression of 0.0283.
A9G G28A G61A showed a nonsense suppression of 1.24.
In the case of U4C A23U A54G G59U G67C, the nonsense suppression is reported as at most 0.026.
Variant G18U G59A has a nonsense suppression of at most 0.026.
Variant G26C C29G has a nonsense suppression of 0.0685.
Work on U17G G67A yielded a nonsense suppression of 0.0593.
Variant C5U U63A has a nonsense suppression of 0.0305.
G25C A60G gave a nonsense suppression of 0.0619.
Work on G26A C27G yielded a nonsense suppression of at most 0.026.
For A30U C81A, the nonsense suppression was 0.0383.
In the case of C81G A87G, the nonsense suppression is reported as 0.0415.
U22C A54C gave a nonsense suppression of 1.2.
Work on A23U C80G yielded a nonsense suppression of at most 0.026.
C11G A24G A74G gave a nonsense suppression of at most 0.026.
In the case of U17A G78A, the nonsense suppression is reported as 0.449.
Work on U57C G73A yielded a nonsense suppression of 0.0414.
U21G A30G A89G gave a nonsense suppression of at most 0.026.
U17C A60G showed a nonsense suppression of 0.411.
With A23G G84U G86U the nonsense suppression was at most 0.026.
In the case of A31U A60U, the nonsense suppression is reported as 0.647.
Variant G7A U35G G59A has a nonsense suppression of at most 0.026.
C56U showed a nonsense suppression of 0.15.
With U55C C79U the nonsense suppression was 0.183.
For A23G G78A, the nonsense suppression was 0.0355.
For A13C U16A, the nonsense suppression was 1.17.
U17A U21A gave a nonsense suppression of 0.966.
Work on G61C G88A yielded a nonsense suppression of 0.0268.
A60G G78U showed a nonsense suppression of 0.0498.
Variant A60C A62C A87G has a nonsense suppression of at most 0.026.
Variant C27U G32C has a nonsense suppression of at most 0.026.
U17A A24G gave a nonsense suppression of 0.0262.
Work on G10A C56U G73A yielded a nonsense suppression of at most 0.026.
Work on C29U G84A yielded a nonsense suppression of 0.0288.
Work on A24G G59A yielded a nonsense suppression of at most 0.026.
With C1U C34U G85C the nonsense suppression was at most 0.026.
Variant C3U U22A has a nonsense suppression of 0.169.
A14G G19U A23G A30G C75U C82U showed a nonsense suppression of at most 0.026.
C29U U76A G84U gave a nonsense suppression of at most 0.026.
In the case of A13C G73U, the nonsense suppression is reported as 0.0412.
U17G U63C showed a nonsense suppression of 0.799.
With U4G A31U the nonsense suppression was 0.0387.
In the case of U16A C29U, the nonsense suppression is reported as 0.186.
With G18U A30U G78U the nonsense suppression was at most 0.026.
Work on C1G G6U G66U G73U yielded a nonsense suppression of at most 0.026.
U17A A87G gave a nonsense suppression of 1.19.
Work on G85A A87G yielded a nonsense suppression of 1.18.
In the case of A54U U76C, the nonsense suppression is reported as 1.08.
In the case of A9G G73U, the nonsense suppression is reported as 0.053.
With G28A A54U the nonsense suppression was 1.1.
A62U U71G showed a nonsense suppression of at most 0.026.
With U16A G78U the nonsense suppression was 0.188.
For U4A G19A A31U A62G, the nonsense suppression was at most 0.026.
Work on A13C G84C yielded a nonsense suppression of 0.0388.
Work on G61U U76C yielded a nonsense suppression of 0.911.
A60C G84C gave a nonsense suppression of 0.0911.
G28U U35A gave a nonsense suppression of at most 0.026.
For U55C G73A, the nonsense suppression was 0.0331.
U17G G32U U55A U57C U76C showed a nonsense suppression of at most 0.026.
In the case of U4G U22A, the nonsense suppression is reported as 0.216.
Variant G61A has a nonsense suppression of 0.853.
G32U U76C gave a nonsense suppression of at most 0.026.
U22G C75U gave a nonsense suppression of 0.981.
C5A U58A G78C gave a nonsense suppression of at most 0.026.
With U22C G61A C79U the nonsense suppression was 0.197.
For U2G A87U, the nonsense suppression was 0.655.
C5G G25C G69C C80A showed a nonsense suppression of at most 0.026.
For C12G G15A G19U, the nonsense suppression was at most 0.026.
U16G U76C showed a nonsense suppression of 1.07.
Variant U55C C77A has a nonsense suppression of 0.0479.
Variant U63G G67A has a nonsense suppression of 0.0444.
For C3G A23G C27U C81A C83A G86A, the nonsense suppression was at most 0.026.
G61C A89C gave a nonsense suppression of at most 0.026.
C29U U71C showed a nonsense suppression of 0.0323.
Work on C11A U17C yielded a nonsense suppression of at most 0.026.
With G28C U55C the nonsense suppression was 0.183.
Variant U57A G78C has a nonsense suppression of at most 0.026.
In the case of A54C U71C, the nonsense suppression is reported as 0.0406.
For C34A G69A, the nonsense suppression was at most 0.026.
With C5U the nonsense suppression was 0.096.
For U4C, the nonsense suppression was 0.585.
Work on A30G U71C yielded a nonsense suppression of 0.035.
Work on G61A C72A yielded a nonsense suppression of 0.0325.
Variant U2A C27U has a nonsense suppression of 0.0357.
Variant A13C C72U has a nonsense suppression of 0.23.
A24C C72U showed a nonsense suppression of 0.0288.
Work on A23C U76G G88A yielded a nonsense suppression of at most 0.026.
A23G A54U gave a nonsense suppression of 0.0263.
Variant A13U G78C has a nonsense suppression of 0.0621.
Work on A23G U55G yielded a nonsense suppression of at most 0.026.
With C29U G65A C81U the nonsense suppression was 1.14.
In the case of C1U A9U A24C A30U A33G, the nonsense suppression is reported as at most 0.026.
G78A C83U gave a nonsense suppression of 0.0266.
C11G G26C A30C showed a nonsense suppression of at most 0.026.
A13C U16C showed a nonsense suppression of 1.12.
Work on C11A A30C U57A yielded a nonsense suppression of at most 0.026.
U17A C79A gave a nonsense suppression of at most 0.026.
With C12U U55C the nonsense suppression was 0.0665.
For A31G C34G U76G, the nonsense suppression was at most 0.026.
In the case of U63A C68U, the nonsense suppression is reported as 0.755.
With G25C C27G the nonsense suppression was at most 0.026.
A14C C82U showed a nonsense suppression of at most 0.026.
Work on A30U A31U C80A yielded a nonsense suppression of at most 0.026.
For A23U C29G, the nonsense suppression was at most 0.026.
Work on U8A U57C yielded a nonsense suppression of at most 0.026.
Work on A9C U22G yielded a nonsense suppression of 0.878.
With A13G G59U the nonsense suppression was at most 0.026.
For U17A U21C G85A, the nonsense suppression was 1.06.
C3G G78A gave a nonsense suppression of at most 0.026.
For G59C G66U C83A A87C, the nonsense suppression was at most 0.026.
For A31G A60C, the nonsense suppression was 0.177.
Variant C75U G78C has a nonsense suppression of 1.14.
U16A U20G gave a nonsense suppression of 1.11.
Variant C5U G28C A30G A33U has a nonsense suppression of at most 0.026.
For C11G C80G, the nonsense suppression was at most 0.026.
G61A A87U gave a nonsense suppression of 0.181.
For U20C G78U, the nonsense suppression was 0.0456.
In the case of G26U C34U, the nonsense suppression is reported as at most 0.026.
Work on A9C G73A yielded a nonsense suppression of 0.215.
Variant C11U A24G G26C U71A has a nonsense suppression of at most 0.026.
For C11U G18C U20G U76G, the nonsense suppression was at most 0.026.
Work on U17G A54G U57C yielded a nonsense suppression of at most 0.026.
Variant U63C A74G has a nonsense suppression of 0.0264.
U17G G19C U21A U57A G78U gave a nonsense suppression of at most 0.026.
Variant A13U G15A has a nonsense suppression of 0.046.
Variant G19A A33U U71A has a nonsense suppression of at most 0.026.
In the case of U8A A9G U58A C72G C79A, the nonsense suppression is reported as at most 0.026.
C11U G32U G69C G85C gave a nonsense suppression of at most 0.026.
With G61U G67A the nonsense suppression was 0.135.
In the case of C1A A54G U58C U71C, the nonsense suppression is reported as at most 0.026.
With G66A C75A the nonsense suppression was 1.18.
Variant U20C C29U has a nonsense suppression of 0.0276.
Variant A9C A13G U55A G73U has a nonsense suppression of at most 0.026.
Work on C1A U8A U55C A89U yielded a nonsense suppression of at most 0.026.
A14U G66A gave a nonsense suppression of at most 0.026.
Variant U8A A30U has a nonsense suppression of 0.0393.
U17A A23C C68G showed a nonsense suppression of at most 0.026.
Variant G61C C79U has a nonsense suppression of 0.202.
Variant U70C A74G A87C has a nonsense suppression of at most 0.026.
For C12U A31G C77G, the nonsense suppression was at most 0.026.
In the case of A54U G69C C81G, the nonsense suppression is reported as at most 0.026.
For C3G A33U C34U A62G G67C, the nonsense suppression was at most 0.026.
For U2C U4C, the nonsense suppression was 1.01.
Variant C5G G78U has a nonsense suppression of 0.0283.
C1U G7U G15A U35A A62G gave a nonsense suppression of at most 0.026.
U57A U76A gave a nonsense suppression of at most 0.026.
C27U G59U G61U G66U showed a nonsense suppression of at most 0.026.
Work on G6U U17G C83A yielded a nonsense suppression of 1.15.
Work on C75A C80G yielded a nonsense suppression of at most 0.026.
U21C A54U U57C G59A A89G showed a nonsense suppression of at most 0.026.
Variant G61A C68G has a nonsense suppression of 0.0366.
Variant U2A C80U has a nonsense suppression of 0.0354.
With U21G G61A the nonsense suppression was 0.237.
With G6A U55C the nonsense suppression was 0.262.
G10C C56G U71G showed a nonsense suppression of at most 0.026.
Work on G28A G66C A87U yielded a nonsense suppression of at most 0.026.
A23G G59C C64G C77U G78A showed a nonsense suppression of at most 0.026.
U17C G61C showed a nonsense suppression of 0.769.
For C75U U76G, the nonsense suppression was 0.172.
A9U C64U gave a nonsense suppression of 0.0349.
